In ChEMBL document CHEMBL1123718, “Analogues and derivatives of tenoxicam. 1. Synthesis and antiinflammatory activity of analogues with different residues on the ring nitrogen and the amide nitrogen” (1987):

Assays:
Rattus norvegicus [1] = experiment: Anti-inflammatory activity was assessed by estimating threshold pain response after oral administration to rats; type: functional
Method in brief: (§1)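 Kaolin paw model in female Füllinsdorf rats (about 70 g): 0.1 mL of 10% kaolin s.c. into the right hind paw, with oral drug in 0.5% tragacanth at 0.5 h before and 3.5 h after. Pressure pain threshold was measured after kaolin, and its increase was expressed as % of controls. ED100 was read graphically from group means, or by logit analysis with 95% CI.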

Rattus norvegicus [2] = experiment: Anti-inflammatory activity was assessed by estimating kaolin-induced edema in rat hind paw, by administering orally;NE not effective up to 100 mg/kg; type: functional, organism-based; set-up: dose 100 mg/kg
Method in brief: (§2)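 Female Füllinsdorf albino rats (about 70 g) got 0.1 mL of 10% kaolin suspension s.c. into the right hind paw. Drug in 0.5% tragacanth was given po 0.5 h before and 3.5 h after kaolin. Paw diameter was measured, and edema inhibition was expressed as % of controls. A phenylbutazone 30 mg/kg po validation group ran in each set. ED30 came from group means graphically, or from logit analysis with 95% CI.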

Rattus norvegicus [3] = experiment: Anti-inflammatory activity was assessed by estimating threshold pain response after oral administration to rats; NE not effective up to 100 mg/kg; type: functional, organism-based; set-up: dose 100 mg/kg; method in brief: as §1
Rattus norvegicus [4] = experiment: Ulcerogenic potential was assessed in a rat model by the enhancement of stress-induced gastric mucosal lesions after oral administration; type: functional; conditions: Gastric mucosa
Method in brief: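 Female Füllinsdorf albino rats (about 160 g) were starved 24 h and given drug po in 0.5% tragacanth. They then had 2 h cold-water stress (22.5 °C) and were sacrificed. Rats with macroscopic gastric mucosal erosions were counted. ED50 was defined as the dose giving lesions in 50% of animals and calculated by probit analysis with 95% CI.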

Rattus norvegicus [5] = experiment: Anti-inflammatory activity was assessed by estimating kaolin-induced edema in rat hind paw, by administering orally; type: functional; conditions: po; method in brief: as §2
Rattus norvegicus [6] = experiment: Anti-inflammatory activity was assessed by estimating threshold pain response after oral administration to rats; NE denotes not effective up to 100 mg/kg; type: functional, organism-based; set-up: dose 100 mg/kg; method in brief: as §1
Rattus norvegicus [7] = experiment: Anti-inflammatory activity was assessed by estimating kaolin-induced edema in rat hind paw, by administering orally;NE denotes not effective up to 100 mg/kg; type: functional, organism-based; set-up: dose 100 mg/kg; method in brief: as §2
Rattus norvegicus [8] = experiment: Anti-inflammatory activity was assessed by estimating kaolin-induced edema in rat ind paw, by administering orally; type: functional; conditions: po; method in brief: as §2
Rattus norvegicus [9] = experiment: Anti-inflammatory activity was assessed by estimating threshold pain response after oral administration to rats;NE not effective up to 100 mg/kg; type: functional, organism-based; set-up: dose 100 mg/kg; method in brief: as §1
Rattus norvegicus [10] = experiment: Anti-inflammatory activity was assessed by estimating kaolin-induced edema in rat hind paw, by administering orally; NE not effective up to 100 mg/kg; type: functional, organism-based; set-up: dose 100 mg/kg; method in brief: as §2

| Compound | ED100 (Rattus norvegicus [1]) | ED50 (Rattus norvegicus [4]) | ED30 (Rattus norvegicus [5]) | other results |
| --- | --- | --- | --- | --- |
| CCN1C(C(=O)Nc2ccccn2)=C(O)c2sccc2S1(=O)=O | 24 mg/kg |  |  | ED30 (Rattus norvegicus [2]): No effect |
| CN1C(C(=O)Nc2ncccn2)=C(O)c2sccc2S1(=O)=O |  |  |  | ED100 (Rattus norvegicus [3]): No effect; ED30 (Rattus norvegicus [2]): No effect |
| CN1C(C(=O)Nc2ccccn2)=C(O)c2ccccc2S1(=O)=O [PIROXICAM] | 4 mg/kg | 0.5 mg/kg | 1.9 mg/kg |  |
| Cc1cccc(NC(=O)C2=C(O)c3sccc3S(=O)(=O)N2C)n1 | 27.4 mg/kg | 0.5 mg/kg | 30 mg/kg |  |
| O=C(Nc1ccccn1)C1=C(O)c2sccc2S(=O)(=O)N1 | >100 mg/kg |  | > 100 mg/kg |  |
| Cc1cc(NC(=O)C2=C(O)c3sccc3S(=O)(=O)N2C)no1 | 24 mg/kg |  | 20 mg/kg |  |
| CN1C(C(=O)Nc2cnccn2)=C(O)c2sccc2S1(=O)=O | 56 mg/kg | 1.8 mg/kg | 70 mg/kg |  |
| CN1C(C(=O)Nc2ccc(O)cc2)=C(O)c2sccc2S1(=O)=O |  |  |  | ED100 (Rattus norvegicus [6]): No effect; ED30 (Rattus norvegicus [7]): No effect |
| CN1C(C(=O)Nc2cccnc2)=C(O)c2sccc2S1(=O)=O | >100 mg/kg | 6.3 mg/kg |  | ED30 (Rattus norvegicus [8]): 63.7 mg/kg |
| CN1C(C(=O)Nc2nccs2)=C(O)c2sccc2S1(=O)=O | 14 mg/kg | 2.2 mg/kg | 20 mg/kg |  |
| Cc1cccc(NC(=O)C2=C(O)c3sccc3S(=O)(=O)N2C)c1 | 3.9 mg/kg | 7 mg/kg | 43.4 mg/kg |  |
| Cc1noc(NC(=O)C2=C(O)c3sccc3S(=O)(=O)N2C)c1C |  |  |  | ED100 (Rattus norvegicus [9]): No effect; ED30 (Rattus norvegicus [2]): No effect |
| CN1C(C(=O)Nc2ccccc2)=C(O)c2sccc2S1(=O)=O | 75 mg/kg |  | > 100 mg/kg |  |
| CN1C(C(=O)Nc2ccncc2)=C(O)c2sccc2S1(=O)=O |  |  |  | ED100 (Rattus norvegicus [6]): No effect; ED30 (Rattus norvegicus [7]): No effect |
| CN1C(C(=O)Nc2ccccn2)=C(O)c2sccc2S1(=O)=O [TENOXICAM] | 5.3 mg/kg | 0.7 mg/kg | 2.6 mg/kg |  |
| CN1C(C(=O)Nc2cccc(Cl)c2)=C(O)c2sccc2S1(=O)=O | >100 mg/kg |  | > 100 mg/kg |  |
| Cc1cc(NC(=O)C2=C(O)c3sccc3S(=O)(=O)N2C)nc(C)n1 |  |  |  | ED100 (Rattus norvegicus [3]): No effect; ED30 (Rattus norvegicus [10]): No effect |
